A short description of data set [1]: melting temperature; fluorescence melt of hairpins on a sequencing array, two-state fit, raised by 9.35 °C to match UV melts. The following applies: sodium 0.088 M. Put shortly:
(§1)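 Melting temperature and folding enthalpy were obtained by bootstrapped two-state fitting. Fits used Cy3 fluorescence of library hairpins with annealed Cy3 and quencher oligos on a sequenced MiSeq flow cell, imaged in 50 mM Na-HEPES pH 8.0, 25 mM NaCl in 2.5 °C steps up to 60 °C and normalised to pre-quench Cy3 and control constructs. Four replicates were combined by inverse-variance weighting, and fitted temperatures were raised by 9.35 °C to match UV melts.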

Data set [2] in a line: folding enthalpy; higher = less favourable; fluorescence melt of hairpins on a sequencing array, two-state fit. The following applies: sodium 0.088 M. Put shortly: as §1

GGAGGGTCGAAAGACTCC (((..(((....)))))): in data set [1], the Tm amounted to 39.5 °C. Also, the folding enthalpy in data set [2] is -14.3 kcal/mol.
Turning to GTCTTACGAAAGTACGAC (((.(((....))).))), the Tm in data set [1] was determined as 43.8 °C. Moreover, the folding enthalpy in data set [2] is -34.5 kcal/mol.
Take GATCAGGGATCTGATC ((((((....)))))): the Tm in data set [1] amounted to 57.1 °C. For the same sequence, in data set [2], the folding enthalpy was -29.1 kcal/mol.
On to GGTTACGAAAGTAACACC ((((((....)))..))), for which the Tm in data set [1] worked out at 44.6 °C. The folding enthalpy in data set [2] was -12.7 kcal/mol.
As for GTGGAGGGAAACTTCCGC (.(((.(....).))).), the Tm in data set [1] came out at 35.1 °C. Also, the folding enthalpy in data set [2] is -26.7 kcal/mol.
Take GATCTGTTGCAGATC ((((((...)))))): in data set [1], the Tm stood at 48.7 °C. Also, the folding enthalpy in data set [2] was -36.5 kcal/mol.
Take GGGCACGAAAGTGTTCCC ((((((....)))..))): in data set [1], the Tm stood at 46.1 °C. For the same sequence, the folding enthalpy in data set [2] is -17.7 kcal/mol.
The like results for GATCGGGTCCCCGATC ((((((....)))))) were, in that order, 61.3 °C and -40.4 kcal/mol.
GTTCTAGAAATAGAAC ((((((....)))))): the Tm in data set [1] amounted to 41.1 °C. Further, the folding enthalpy in data set [2] is -28.4 kcal/mol.
Turning to GATCGTCGGACGATC ((((((...)))))), the Tm in data set [1] amounted to 53.8 °C. The folding enthalpy in data set [2] is -38.9 kcal/mol.
With GCACGTCCGAAAGGATGC (((..(((....)))))), the Tm in data set [1] was determined as 36.8 °C. In data set [2], the folding enthalpy is -11.9 kcal/mol.
GGCCCAGGAAACTAGGCC ((((.((....)).)))): the Tm in data set [1] amounted to 48.1 °C. Also, in data set [2], the folding enthalpy was -30.3 kcal/mol.
Turning to GCAGTGCGAAAGCTCGGC ((.(.((....)).).)), the Tm in data set [1] stood at 54.3 °C. Besides, the folding enthalpy in data set [2] was -25.6 kcal/mol.
In the case of GTAGCTGGAAACAGTTGC (.(.(((....))).).), the Tm in data set [1] worked out at 30.8 °C. Further, in data set [2], the folding enthalpy was -14.5 kcal/mol.
For GACTCACGAAAGTGGTC (((.(((....)))))), the Tm in data set [1] is 46.6 °C. In data set [2], the folding enthalpy was -20 kcal/mol.
With GATCAAGACGTTGATC ((((((....)))))), in data set [1], the Tm worked out at 48.2 °C. Moreover, the folding enthalpy in data set [2] is -34 kcal/mol.
Consider GATCCCCCCTGGGATC ((((((....)))))), for which, in data set [1], the Tm stood at 58.4 °C. Moreover, in data set [2], the folding enthalpy was -39.1 kcal/mol.
On to GTTTGCCGAAAGGCGAAC (((.(((....))).))), for which, in data set [1], the Tm was determined as 61.9 °C. In addition, the folding enthalpy in data set [2] is -28.3 kcal/mol.
In the case of GATCAATGTGTTGATC ((((((....)))))), the Tm in data set [1] is 50.4 °C. The folding enthalpy in data set [2] is -35 kcal/mol.
For GGAGTCGGAAACGGCTTC (.((.((....)).)).), the Tm in data set [1] came out at 44.3 °C. Also, in data set [2], the folding enthalpy was -21.7 kcal/mol.
As to GAGAAGGGAAACCCTCTC ((((.((....)).)))), the Tm in data set [1] worked out at 35.6 °C. Also, the folding enthalpy in data set [2] is -22.8 kcal/mol.
For GCAGGTCGAAAGACATGC (((.(((....))).))) the same measures were 64.2 °C and -40.4 kcal/mol.
GCGGTCACCCGC ((((....)))): the Tm in data set [1] is 56.2 °C. In addition, the folding enthalpy in data set [2] was -24.6 kcal/mol.
As for GGGTACGGAAACGTATCC ((.((((....)))).)), the Tm in data set [1] was determined as 51.8 °C. Besides, the folding enthalpy in data set [2] is -30.1 kcal/mol.
Consider GATCCATTGCTGGATC ((((((....)))))), for which, in data set [1], the Tm was determined as 50.8 °C. In addition, in data set [2], the folding enthalpy is -36.6 kcal/mol.
In the case of GGACGCGAAAGCGATTCC ((((((....)))..))), the Tm in data set [1] was 36.5 °C. For the same sequence, in data set [2], the folding enthalpy is -11 kcal/mol.
Take GGACCTGGAAACAAGTCC ((((.((....)).)))): the Tm in data set [1] amounted to 38.7 °C. Besides, the folding enthalpy in data set [2] was -23.5 kcal/mol.
Take CGCTCGGAAACGAACGCG ((((((....)))..))): the Tm in data set [1] was found to be 44.8 °C. For the same sequence, in data set [2], the folding enthalpy is -19.4 kcal/mol.
For the sequence GCAATCACGAAAGTGTGC (((..(((....)))))), the Tm in data set [1] is 39.9 °C. Besides, the folding enthalpy in data set [2] was -19.5 kcal/mol.
On to GCGTCAGGACGC ((((....)))), for which the Tm in data set [1] is 56.5 °C. Moreover, the folding enthalpy in data set [2] was -26 kcal/mol.
With GCTAATCGAAAGATAAGC (((.(((....))).))), in data set [1], the Tm was 42.8 °C. Also, the folding enthalpy in data set [2] was -26.2 kcal/mol.
Take GATCCGTTATCGGATC ((((((....)))))): in data set [1], the Tm amounted to 59.2 °C. Further, the folding enthalpy in data set [2] was -36 kcal/mol.
For GACCATGGAAACGTGGTC (((((.(....).))))) the same measures were 52.6 °C and -42.7 kcal/mol.
Regarding GATCGTGTGCACGATC ((((((....)))))), in data set [1], the Tm was determined as 59.9 °C. The folding enthalpy in data set [2] is -39.3 kcal/mol.
As to GGTCCTCGAAAGAGAACC (((.(((....))).))), the Tm in data set [1] stood at 46.8 °C. In addition, the folding enthalpy in data set [2] is -32.2 kcal/mol.
Consider GATCATCAACATGATC ((((((....)))))), for which, in data set [1], the Tm was found to be 42.6 °C. Besides, in data set [2], the folding enthalpy was -28.6 kcal/mol.
For the sequence GTTGTGGGAAACCACGAC ((.((((....)))).)), the Tm in data set [1] turned out to be 52.7 °C. For the same sequence, the folding enthalpy in data set [2] is -30.8 kcal/mol.
For GCCTGGCGAAAGCAATGC ((.(.((....)).).)) the same measures were 26.9 °C and -7.84 kcal/mol.
Turning to GCTCTGCGAAAGCTGTGC ((.(.((....)).).)), the Tm in data set [1] was 43.6 °C. For the same sequence, the folding enthalpy in data set [2] is -21 kcal/mol.
As for CGTTTCGGAAACGAGACG (((.(((....))).))), in data set [1], the Tm was determined as 49.1 °C. Also, the folding enthalpy in data set [2] is -24.9 kcal/mol.
In the case of GACACAGGAAACTACGTC (((..((....))..))), in data set [1], the Tm is 28.8 °C. Besides, the folding enthalpy in data set [2] is -17 kcal/mol.
Turning to GGCGCCGAAAGGCATGCC ((((((....)))..))), in data set [1], the Tm worked out at 59.7 °C. Further, the folding enthalpy in data set [2] is -19.2 kcal/mol.
As for GCGGACGAAAGTCCCCGC ((((((....)))..))), the Tm in data set [1] is 45.8 °C. The folding enthalpy in data set [2] was -12.7 kcal/mol.
Consider GGTGTTGGAAACAATACC (((.(((....))).))), for which the Tm in data set [1] came out at 47.4 °C. In addition, in data set [2], the folding enthalpy is -39.7 kcal/mol.
In the case of GATCTAAACATAGATC ((((((....)))))), the Tm in data set [1] is 37 °C. Further, the folding enthalpy in data set [2] was -26.9 kcal/mol.
Regarding GTTAGACGAAAGTCAAAC (((.(((....))).))), in data set [1], the Tm came out at 43.6 °C. In data set [2], the folding enthalpy is -18.6 kcal/mol.
Turning to GATCCAGGGGTGGATC ((((((....)))))), the Tm in data set [1] was found to be 50.4 °C. The folding enthalpy in data set [2] is -28.1 kcal/mol.
With GGTCAGCGAAAGCTACC (((.(((....)))))), the Tm in data set [1] worked out at 47.5 °C. In addition, in data set [2], the folding enthalpy is -16.7 kcal/mol.
Take GCGGTGCTCCGC ((((....)))): in data set [1], the Tm amounted to 56.1 °C. Moreover, in data set [2], the folding enthalpy is -18.6 kcal/mol.
For GCTTCTGGAAACGGAAGC (((((.(....).))))) the same measures were 51.6 °C and -46.4 kcal/mol.
The like results for GTGTCCGAAAGGAGACAC ((((((....)))..))) were, in that order, 50.7 °C and -21.7 kcal/mol.
For GGATGCGGAAACGTATCC ((((.((....)).)))) the same measures were 52.6 °C and -46.7 kcal/mol.
GATCAAGGAATTGATC ((((((....)))))): the Tm in data set [1] was 47.6 °C. For the same sequence, the folding enthalpy in data set [2] is -31.8 kcal/mol.
Take GCTGAGCGAAAGCCGAGC (((..((....))..))): the Tm in data set [1] was determined as 48.7 °C. Moreover, the folding enthalpy in data set [2] is -17.2 kcal/mol.
Turning to GTTCGTGGAAACACAAAC (((.(((....))).))), the Tm in data set [1] amounted to 34 °C. Besides, in data set [2], the folding enthalpy is -22.1 kcal/mol.

The values above are taken from the array DNA melting data of Ke et al. (doi:10.1101/2024.01.08.574731).
